Results collected from several papers.
Compare with care: the assays were run in different laboratories.
PIK3CA M1043I: Phosphatidylinositol 4,5-bisphosphate 3-kinase catalytic subunit alpha isoform (PIK3CA, Homo sapiens, UniProt P42336, M1043I)
PIK3CA E545K: Phosphatidylinositol 4,5-bisphosphate 3-kinase catalytic subunit alpha isoform (PIK3CA, Homo sapiens, UniProt P42336, E545K)
PIK3CA: Phosphatidylinositol 4,5-bisphosphate 3-kinase catalytic subunit alpha isoform (PIK3CA, Homo sapiens, UniProt P42336)
PIK3CA Q546K: Phosphatidylinositol 4,5-bisphosphate 3-kinase catalytic subunit alpha isoform (PIK3CA, Homo sapiens, UniProt P42336, Q546K)
PIK3CA C420R: Phosphatidylinositol 4,5-bisphosphate 3-kinase catalytic subunit alpha isoform (PIK3CA, Homo sapiens, UniProt P42336, C420R)
PIK3CA E545A: Phosphatidylinositol 4,5-bisphosphate 3-kinase catalytic subunit alpha isoform (PIK3CA, Homo sapiens, UniProt P42336, E545A)
PIK3CA H1047Y: Phosphatidylinositol 4,5-bisphosphate 3-kinase catalytic subunit alpha isoform (PIK3CA, Homo sapiens, UniProt P42336, H1047Y)
PIK3CA E542K: Phosphatidylinositol 4,5-bisphosphate 3-kinase catalytic subunit alpha isoform (PIK3CA, Homo sapiens, UniProt P42336, E542K)
PIK3CA H1047L: Phosphatidylinositol 4,5-bisphosphate 3-kinase catalytic subunit alpha isoform (PIK3CA, Homo sapiens, UniProt P42336, H1047L)

target | read-out | technique | concentration | remaining binding [%] | SMILES
PIK3CA M1043I | cell-free assay | competition with immobilised ligand | 1 µM | 100 | CNCc1ccccc1-c1csc([C@H](C)Nc2nc(C)nc3cc(OC)c(OC)cc23)c1
PIK3CA M1043I | binding | competition with immobilised ligand | 1 µM | 74 | Cc1cnc(Nc2ccc(C(=O)N3CCC(N4CCCC4)CC3)cc2)nc1-c1cc2ccccc2s1
PIK3CA E545K | binding | competition with immobilised ligand | 1 µM | 48 | CO[C@@H](C)c1c(Nc2ccc([C@H](N(C)C(=O)C3CCS(=O)(=O)CC3)C(F)(F)F)cc2)cnc2cc(Cl)nn12
PIK3CA | binding | competition with immobilised ligand | 1 µM | 100 | O=C(c1ccc(Nc2nccc(-c3cc4ccccc4s3)n2)cc1)N1CCC(N2CCCC2)CC1
PIK3CA | binding | competition with immobilised ligand | 0.1 µM | 82 | C[C@@H](c1ccc(-n2cnc3c(N)ncnc32)cc1)N1CCc2nn(C)c(Cc3ccccc3)c2C1=O
PIK3CA M1043I | binding | competition with immobilised ligand | 10 µM | 84 | c1cncc(-c2cccc(Nc3nccc(NC4CCCCC4)n3)c2)c1
PIK3CA E545K | binding | competition with immobilised ligand | 1 µM | 64 | O=C(Nc1c[nH]nc1C(=O)NC1CCNCC1)c1cc(F)cc(F)c1
PIK3CA Q546K | binding | competition with immobilised ligand | 1 µM | 100 | COc1cnc(Nc2cccc(S(N)(=O)=O)c2)nc1N1CCN(c2ccccc2)C(=O)C1
PIK3CA M1043I | binding | competition with immobilised ligand | 1 µM | 62 | O=C(c1ccc(Nc2ncc(Cl)c(-c3cc4ccccc4s3)n2)cc1)N1CCC(N2CCCC2)CC1
PIK3CA C420R | cell-free assay | competition with immobilised ligand | 1 µM | 97.1 | Cc1cc(NC(=O)c2cccc(S(F)(F)(F)(F)F)c2)cc(-n2ccn3nc(-c4cccnc4)cc23)c1
PIK3CA C420R | binding | competition with immobilised ligand | 1 µM | 0.6 | C=CC(=O)N1CCC(C(=O)NCC(=O)N2CCN(c3nc(-c4cnc(N)nc4C(F)F)nc(N4CCOCC4)n3)CC2)CC1
PIK3CA Q546K | cell-free assay | competition with immobilised ligand | 1 µM | 99 | FC(F)(F)c1ccc2c(c1)nc(-c1cccnc1)n2C1CC1
PIK3CA M1043I | binding | – | 1 µM | 91 | N[C@H]1CCN(c2nccc(-c3cnn4ncccc34)n2)C1
PIK3CA C420R | cell-free assay | competition with immobilised ligand | 1 µM | 93 | C[C@H](NC(=O)c1cnc2n1[C@](C)(Cc1ccc(C#N)cc1)C(=O)N2c1cc(Cl)c(F)c(Cl)c1)C(=O)NC1(c2ccccn2)CC1
PIK3CA C420R | binding | – | 10 µM | 53 | CN1CCN(c2ccc(Nc3nccc(-c4cccc([N+](=O)[O-])c4)n3)cc2C(F)(F)F)CC1
PIK3CA E545A | binding | competition with immobilised ligand | 1 µM | 84 | O=C(NCCCN1CCOCC1)c1ccc(Nc2nccc(-c3cc4ccccc4s3)n2)cc1
PIK3CA H1047Y | cell-free assay | competition with immobilised ligand | 1 µM | 77 | CCc1ccccc1C(=O)Nc1n[nH]c2c(C)c(F)c(C3C(C#N)=C(C)N(C)C(C)=C3C#N)cc12
PIK3CA E545A | binding | – | 1 µM | 59 | CN(C)c1ncc(F)c(-c2cnn3ncccc23)n1

target | read-out | technique | concentration | remaining binding [%] | SMILES
PIK3CA M1043I | binding | competition with immobilised ligand | 1 µM | 100 | O=C(NCC1CCOCC1)c1n[nH]cc1NC(=O)c1c(F)cccc1F
PIK3CA Q546K | binding | – | 1 µM | 85 | C[C@H]1CCN(c2nccc(-c3cnn4ncccc34)n2)C1
PIK3CA C420R | binding | competition with immobilised ligand | 1 µM | 90 | CNC(=O)[C@@H]1CC[C@@H](n2c(-c3ccc4cnccc4c3)nc3ccc(C(=O)NCc4cccc(C(N)=O)c4)cc32)C1
PIK3CA H1047Y | binding | competition with immobilised ligand | 1 µM | 100 | O=C(c1ccc(Nc2ncc(Cl)c(-c3ccc(Cl)s3)n2)cc1)N1CCC(N2CCCC2)CC1
PIK3CA E542K | binding | – | 10 µM | 70 | CN1CCN(c2ccc(Nc3nccc(-c4ccccc4)n3)cc2C(F)(F)F)CC1
PIK3CA Q546K | binding | – | 1 µM | 55 | F[C@@H]1CCN(c2nccc(-c3cnn4ncccc34)n2)C1
PIK3CA | cell-free assay | competition with immobilised ligand | 1 µM | 100 | CC(=O)c1c(NS(C)(=O)=O)c2cc(-c3ccc(Cl)cc3)c(-c3ccc(Cl)cc3Cl)nc2n(C)c1=O
PIK3CA C420R | binding | – | 1 µM | 100 | CN(CCCC(F)(F)F)c1nccc(-c2cnn3ncccc23)n1
PIK3CA M1043I | cell-free assay | competition with immobilised ligand | 0.1 µM | 88 | COCCOc1nc(-c2ccc(Cl)nc2)nc2c1CN(C(=O)c1ncn3ccccc13)CC2
PIK3CA E542K | binding | competition with immobilised ligand | 1 µM | 93 | COc1cnc(Nc2cccc(S(N)(=O)=O)c2)nc1N1CCN(c2ccccc2)CC1
PIK3CA E545K | binding | competition with immobilised ligand | 1 µM | 100 | Nc1ncc2c(n1)-c1c([nH]c3ccc(C#CC4CC4)cc13)CCCC2
PIK3CA C420R | binding | – | 1 µM | 72 | CC1CCCN1c1nccc(-c2cnn3ncccc23)n1 (centres unmarked)
PIK3CA C420R | binding | competition with immobilised ligand | 1 µM | 100 | O=C(NCCCN1CCOCC1)c1ccc(Nc2ncc(Cl)c(-c3ccc(Cl)s3)n2)cc1
PIK3CA E542K | binding | – | 1 µM | 56 | CN(c1nccc(-c2cnn3ncccc23)n1)C1CC1
PIK3CA H1047L | binding | competition with immobilised ligand | 1 µM | 100 | CCN1CCN(Cc2ccc(C(=O)Nc3ccc(C)c(Oc4ccc5c(c4)CC(=O)N5)c3)cc2C(F)(F)F)CC1
PIK3CA E542K | binding | – | 1 µM | 79 | Cc1cnn2ncc(-c3ccnc(N(C)C)n3)c2c1
PIK3CA H1047L | cell-free assay | competition with immobilised ligand | 5 µM | 98 | COc1ncc2cc3ccccc3nc2c1C#N
